For 18 compounds, MIC, inhibition and IC50 results are on record in ChEMBL document CHEMBL1800046, “Design, synthesis, and X-ray crystallographic studies of α-aryl substituted fosmidomycin analogues as inhibitors of Mycobacterium tuberculosis 1-deoxy-D-xylulose 5-phosphate reductoisomerase” (J Med Chem, 2011).

For assay [1], the system named is Mycobacterium tuberculosis. The assay can be described thus: Antibacterial activity against Mycobacterium tuberculosis H37Rv ATCC 27294 after 14 days by microplate alamar blue assay. The class given is functional. To be noted: H37Rv ATCC 27294, 336 h. In outline:
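Resazurin (Alamar blue) dye readout in 96-well format. Serially diluted compound added to a log-phase culture of M. tuberculosis H37Rv (ATCC 27294). MIC recorded in µg/ml.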
On the technique in general: Alamar Blue is a resazurin reagent that responds to reducing activity.

The test system of assay [2] is Mycobacterium tuberculosis. Kind of assay: Inhibition of Mycobacterium tuberculosis DXR-catalyzed NADPH-dependent rearrangement and reduction of DXP to form MEP at 100 uM measured every 5 secs for 500 secs by spectrophotometric analysis. In outline: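 Screened with inhibitor at 100 µM. Started by adding DXP, at 22 °C. A340 for NADPH read every 5 s over 500 s. Initial velocity from the linear slope, compared with the uninhibited reaction.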

Assay [3] is described as follows: Inhibition of Mycobacterium tuberculosis DXR-catalyzed NADPH-dependent rearrangement and reduction of DXP to form MEP measured every 5 secs for 500 secs by spectrophotometric analysis.

One may read the MIC as the lowest concentration found to suppress growth. A high value points to a need for much substance. One may read the inhibition as the drop in the measured response relative to a control, in per cent. Lower therefore signals little suppression. As usually defined, the IC50 is the concentration at which inhibition is half-maximal. Lower therefore signals greater potency.

The structures appear in SMILES notation.

`CC(=O)N(O)CCC1c2ccccc2COP1(=O)O` (racemic) came in with a minimal inhibitory concentration (MIC) in assay [1] of more than 32 µg/mL. In addition, the inhibition in assay [2] was 12%.

`O=CN(O)CCCP(=O)(O)O` [FOSMIDOMYCIN] showed an IC50 in assay [3] of 0.08 µM.

`CC(=O)N(O)CCC(c1ccccc1CO)P(=O)(O)O` (racemic) came in with an IC50 in assay [3] of 465 µM. The MIC in assay [1] was more than 32 µg/mL. This compound also returned an inhibition in assay [2] of 36%.

`CC(=O)N(O)CCC(c1ccccc1Br)P(=O)(O)O` (racemic) showed a concentration for half-maximal inhibition (IC50) in assay [3] of 210 µM. For the same compound, the minimal inhibitory concentration (MIC) in assay [1] was more than 32 µg/mL. Also, the inhibition in assay [2] worked out at 38%.

With `CCOP(=O)(OCC)C(CCN(O)C=O)c1ccc(Cl)c(Cl)c1` (racemic), the IC50 in assay [3] was more than 100 µM.

In assay [3], `CCOP(=O)(OCC)C(CCN(O)C(C)=O)c1ccc(Cl)c(Cl)c1` (racemic) displayed a 50% inhibitory concentration (IC50) of more than 100 µM.

In turn, `COCc1ccccc1C(CCN(O)C(C)=O)P(=O)(O)O` (racemic) displayed a minimum inhibitory concentration (MIC) in assay [1] of more than 32 µg/mL. In addition, in assay [2], the inhibition is 30%.

Regarding `CC(=O)N(O)CCC(c1ccccc1-c1cccnc1)P(=O)(O)O` (racemic), the MIC in assay [1] was more than 32 µg/mL. The compound also showed an inhibition in assay [2] of 20%.

Regarding `CCOP(=O)(O)C(CCNC(C)=O)c1ccccc1-c1cccnc1` (racemic), the MIC in assay [1] is more than 32 µg/mL. The compound further yielded an inhibition in assay [2] of 20%.

Compound `CC(=O)N(O)CCC(c1ccccc1)P(=O)(O)O` (racemic) registered a half-maximal inhibitory concentration (IC50) in assay [3] of 7.4 µM. In addition, the MIC in assay [1] is more than 32 µg/mL. This compound returned an inhibition in assay [2] of 92%.

In assay [1], `CC(=O)N(O)CCC(c1ccccc1-c1cccs1)P(=O)(O)O` (racemic) yielded a minimum inhibitory concentration (MIC) of more than 32 µg/mL. In assay [2], the inhibition worked out at 30%.

With `CCOP(=O)(O)C(CCN(O)C=O)c1ccc(Cl)c(Cl)c1` (racemic), the IC50 in assay [3] is 38 µM.

`CC(=O)N(O)CCCP(=O)(O)O` [FR-900098] showed an IC50 in assay [3] of 0.16 µM.

Consider `CCOP(=O)(O)C(CCN(O)C(C)=O)c1ccc(Cl)c(Cl)c1` (racemic), for which, in assay [3], it took 22 µM to reach half-maximal inhibition (IC50).

For the compound `O=CN(O)CCC(c1ccccc1Br)P(=O)(O)O` (racemic), in assay [3], the 50% inhibitory concentration (IC50) was 5.6 µM. The MIC in assay [1] was more than 32 µg/mL. The compound further gave an inhibition in assay [2] of 93%.

For `CC(=O)N(O)CCC(c1ccccc1C)P(=O)(O)O` (racemic), the half-maximal inhibitory concentration (IC50) in assay [3] turned out to be 205 µM. Besides, the minimal inhibitory concentration (MIC) in assay [1] is more than 32 µg/mL. The compound also gave an inhibition in assay [2] of 55%.

The compound `CC(=O)N(O)CCC(c1ccccc1C#N)P(=O)(O)O` (racemic) showed an MIC in assay [1] of more than 32 µg/mL. Besides, the inhibition in assay [2] stood at 30%.

As for `CC(=O)N(O)CCC(c1ccccc1CCO)P(=O)(O)O` (racemic), in assay [3], the concentration for half-maximal inhibition (IC50) amounted to 150 µM. Also, the MIC in assay [1] is more than 32 µg/mL. This compound displayed an inhibition in assay [2] of 35%.
